According to ChEMBL document CHEMBL1629448, “Identification and synthesis of novel inhibitors of acetyl-CoA carboxylase with in vitro and in vivo efficacy on fat oxidation” (J Med Chem, 2010):
Active and inactive are the calls of the source. The calls are words filed in the database; no cut-off is given here.

Assays:
[1] = Clearance in Wistar rat plasma at 3 mg/kg, iv; assay type: ADME, organism-based; parameters: dose 3 mg/kg, route intravenous
Outline: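 Wistar rats given an intravenous bolus of 3 mg/kg in 5% solutol solution. Plasma sampled at eight time points over 24 h. Drug quantified by LC-MS/MS against an internal standard. C0h is the concentration immediately after dosing; AUC0-inf, clearance, t1/2 and Vdss were also derived.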

Rattus norvegicus [2] = assay: Stimulation of fat oxidation in Wistar rat assessed as decrease in respiratory quotient at 50 mg/kg, po administered 2 hrs before lipid load; assay type: functional, organism-based; parameters: dose 50 mg/kg
Outline: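 Female Wistar rats housed singly in calorimetry cages, acclimated at least 12 h. Dosed orally with 50 mg/kg or vehicle. Two hours later, oral 10 mL/kg 20% Lipofundin MCT (2 g fat/kg) or PBS. O₂ and CO₂ measured every 17 min per cage for 1 min. RQ is CO₂ production/O₂ consumption.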

Rattus norvegicus [3] = assay: Reduction in plasma triglycerides in obese ZDF rat at 30 mg/kg, po for 3 days measured 4 hrs post last dose; assay type: functional, organism-based; parameters: dose 30 mg/kg
Outline: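 Female obese ZDF rats, eight weeks old, dosed orally for 3 days with 30 mg/kg in 5% ethanol/5% solutol/90% PBS (n = 8); controls got vehicle, with lean controls alongside. Four hours after the last dose, aortic blood taken under isoflurane. Triglycerides measured by GPD-PAP method; means ± SEM.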

[4] = molecular target: T1, Pyruvate carboxylase, mitochondrial (Bos taurus) (UniProt Q29RK2); assay: Inhibition of bovine pyruvate carboxylase
T1 sequence (whole entry): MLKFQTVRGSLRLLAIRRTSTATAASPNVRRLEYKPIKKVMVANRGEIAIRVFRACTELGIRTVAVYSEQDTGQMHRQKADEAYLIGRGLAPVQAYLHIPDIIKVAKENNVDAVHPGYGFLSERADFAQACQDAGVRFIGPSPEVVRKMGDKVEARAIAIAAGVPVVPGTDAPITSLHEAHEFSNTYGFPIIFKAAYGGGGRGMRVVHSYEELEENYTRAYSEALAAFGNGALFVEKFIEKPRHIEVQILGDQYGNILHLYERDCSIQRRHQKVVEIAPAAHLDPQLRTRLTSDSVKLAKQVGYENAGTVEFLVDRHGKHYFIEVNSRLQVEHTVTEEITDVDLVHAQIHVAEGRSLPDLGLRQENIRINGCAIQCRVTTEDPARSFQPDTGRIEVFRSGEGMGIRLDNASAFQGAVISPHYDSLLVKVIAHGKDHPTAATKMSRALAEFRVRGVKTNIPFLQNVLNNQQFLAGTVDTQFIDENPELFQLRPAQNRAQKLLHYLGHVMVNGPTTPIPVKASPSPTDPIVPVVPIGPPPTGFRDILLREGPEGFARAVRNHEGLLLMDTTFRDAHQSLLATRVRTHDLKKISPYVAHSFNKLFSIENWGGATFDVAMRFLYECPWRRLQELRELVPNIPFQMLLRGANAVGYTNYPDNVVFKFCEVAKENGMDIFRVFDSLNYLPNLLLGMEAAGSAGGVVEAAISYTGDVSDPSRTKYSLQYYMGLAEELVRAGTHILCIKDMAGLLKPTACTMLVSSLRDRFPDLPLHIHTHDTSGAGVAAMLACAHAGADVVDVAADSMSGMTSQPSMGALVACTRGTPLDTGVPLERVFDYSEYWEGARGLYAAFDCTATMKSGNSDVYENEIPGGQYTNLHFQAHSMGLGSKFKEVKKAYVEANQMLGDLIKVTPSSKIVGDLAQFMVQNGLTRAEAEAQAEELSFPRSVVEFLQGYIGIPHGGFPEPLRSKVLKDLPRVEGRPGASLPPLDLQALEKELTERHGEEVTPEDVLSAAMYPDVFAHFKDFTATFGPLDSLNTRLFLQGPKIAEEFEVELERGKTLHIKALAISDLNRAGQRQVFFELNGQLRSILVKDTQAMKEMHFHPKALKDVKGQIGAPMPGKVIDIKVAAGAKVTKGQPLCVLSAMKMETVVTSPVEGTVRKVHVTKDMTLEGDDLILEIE

[5] = molecular target: T2, Peroxisome proliferator-activated receptor delta (Homo sapiens) (UniProt Q03181); assay: Inhibition of PPARdelta
T2 sequence (whole entry): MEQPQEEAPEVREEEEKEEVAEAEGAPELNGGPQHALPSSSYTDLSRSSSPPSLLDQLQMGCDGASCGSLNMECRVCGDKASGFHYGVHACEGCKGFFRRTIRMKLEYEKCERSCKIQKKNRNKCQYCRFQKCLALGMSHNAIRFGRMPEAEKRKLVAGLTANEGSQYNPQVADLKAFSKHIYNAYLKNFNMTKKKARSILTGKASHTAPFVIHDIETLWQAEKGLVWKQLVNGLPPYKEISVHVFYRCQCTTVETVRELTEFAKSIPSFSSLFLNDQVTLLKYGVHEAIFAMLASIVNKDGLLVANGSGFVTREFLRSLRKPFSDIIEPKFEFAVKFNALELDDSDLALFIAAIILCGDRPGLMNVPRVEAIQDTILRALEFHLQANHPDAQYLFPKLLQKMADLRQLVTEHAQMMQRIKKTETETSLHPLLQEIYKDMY

CC(=O)N[C@@H](C)CCc1ccc(Oc2ccc(OC(C)C)nc2)cc1
clearance [1]: 26.7 mL/min/kg | Activity (Rattus norvegicus [2]): Active | Activity (Rattus norvegicus [3]): Active | inhibition [4]: inactive | inhibition [5]: inactive
